Assay [1] addresses T1, Protein cereblon/Bromodomain-containing protein 4 (Homo sapiens) (UniProt O60885+Q96SW2). Nature of the assay: PROTAC activity at BRD4/Cereblon in human LS174T cells assessed as BRD4 protein expression at 500 nM for 2 hrs and measured 22 hrs after washout by Western blot analysis. It counts as cell-based. The gist of the method:
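LS174t cells exposed 2 h to PROTAC; for washout, medium replaced and cells collected 22 h later. BRD4 by immunoblot (15 µg lysate, 10% SDS-PAGE, anti-BRD4 1:1,000 overnight at 4 °C, GAPDH/β-actin control).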
(In western blotting, separated proteins are transferred to a membrane and probed.)

Assay [2] has as its target T1, Protein cereblon/Bromodomain-containing protein 4 (Homo sapiens). The assay is described as follows: PROTAC activity at BRD4/Cereblon in human LS174T cells assessed as decrease in MYC protein expression at […] for 24 hrs by Western blot analysis. It counts as cell-based. The gist of the method:
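Cells treated 24 h across 1 nM–10 µM range (fibroblasts at 500/1000 nM). Immunoblot: RIPA lysate with 2.5 mmol/l DTT, 15 µg per lane on 10% SDS-PAGE, nitrocellulose, 5% milk block 1 h. BRD4 or MYC primary 1:1,000 overnight at 4 °C, HRP secondary 1:10,000 for 60 min; GAPDH/β-actin loading control; ECL detection.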

In assay [3] the test system is LS174T. Nature of the assay: Inhibition of colony formation in human LS174T cells for 3 days by crystal violet staining analysis. The format is functional, cell-based. The settings on record: time 3.0 day. The procedure, abridged: (§1)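 Cells (1-2x10^3) were plated in six-well plates and, after 48 h, exposed to the PROTAC at the stated concentrations for 3–5 days. Plates were then methanol-fixed and stained with crystal violet. Culture was at 37 °C, 5% CO2, with 10% FCS. Media were RPMI 1640 (Caco2, COLO320, DLD1, LS174t), McCoy's (HCT116, HT29) or DMEM/HamsF12 (SW480). Experiments were done ≥3 times.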

The target of assay [4] is T1, Protein cereblon/Bromodomain-containing protein 4 (Homo sapiens). The assay is described as follows: PROTAC activity at BRD4/Cereblon in human HCT116 p53+/+ cells assessed as decrease in BRD4 protein degradation at 5 to 10 uM for 24 hrs by Western blot analysis. It counts as cell-based. The conditions noted are these: HCT-116, dose 5-10 µM. The procedure, abridged:
(§2)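 Eight CRC lines exposed 24 h to PROTAC at 5 or 10 µM (stocks 2 mM in DMSO, diluted in PBS or medium). Lysis in RIPA with protease/phosphatase inhibitors and 2.5 mmol/l DTT; 15 µg protein on 10% SDS-PAGE, semi-dry transfer to nitrocellulose. Anti-BRD4 or anti-MYC at 1:1,000 overnight at 4 °C; GAPDH or β-actin loading control; chemiluminescence.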

For assay [5] the target is unchanged. Nature of the assay: PROTAC activity at BRD4/Cereblon in human HT-29 cells assessed as decrease in BRD4 protein degradation at 5 to 10 uM for 24 hrs by Western blot analysis. The format is cell-based. The settings on record: dose 5-10 µM. The procedure, abridged:
as §2

Assay [6] shares this target. The assay is described as follows: PROTAC activity at BRD4/Cereblon in human DLD-1 cells assessed as decrease in MYC protein expression at 5 to 10 uM for 24 hrs by Western blot analysis. It counts as cell-based. The settings on record: dose 5-10 µM. The procedure, abridged: as §2
Assay [7] shares this target. Nature of the assay: PROTAC activity at BRD4/Cereblon in human HCT116 p53+/+ cells assessed as decrease in MYC protein expression at 5 to 10 uM for 24 hrs by Western blot analysis. The format is cell-based. The settings on record: HCT-116, dose 5-10 µM. The procedure, abridged:
as §2

The test system of a further assay is Caco-2. The assay is described as follows: Inhibition of colony formation in human Caco-2 cells at 5 to 10 uM by crystal violet staining analysis. The format is functional, cell-based. The settings on record: dose 5-10 µM. The procedure, abridged:
as §1

The test system of the next assay is COLO 320. The assay is described as follows: Inhibition of colony formation in human COLO 320 cells at 5 to 10 uM by crystal violet staining analysis. The format is functional, cell-based. The settings on record: dose 5-10 µM. The procedure, abridged:
as §1

In the next assay the test system is DLD-1. The assay is described as follows: Inhibition of colony formation in human DLD-1 cells at 5 to 10 uM by crystal violet staining analysis. It counts as functional, cell-based. The settings on record: dose 5-10 µM. The procedure, abridged: as §1
Assay [8] relates to HCT-116. Nature of the assay: Inhibition of colony formation in human HCT-116 p53+/+ cells at 5 to 10 uM by crystal violet staining analysis. It counts as functional, cell-based. The conditions noted are these: dose 5-10 µM. The procedure, abridged: as §1
For assay [9], the system named is HCT-116. Nature of the assay: Inhibition of colony formation in human HCT-116 p53-/- cells at 5 to 10 uM by crystal violet staining analysis. It counts as functional, cell-based. The settings on record: dose 5-10 µM. The procedure, abridged: as §1
The subject of assay [10] is LS174T. Nature of the assay: Inhibition of colony formation in human LS174T cells at 5 to 10 uM by crystal violet staining analysis. The format is functional, cell-based. The settings on record: dose 5-10 µM. The procedure, abridged:
as §1

A further assay relates to SW480. The assay is described as follows: Inhibition of colony formation in human SW480 cells at 5 to 10 uM by crystal violet staining analysis. The settings on record: dose 5-10 µM. The format is functional, cell-based. The procedure, abridged:
as §1

The test system of another assay is HT-29. The assay is described as follows: Inhibition of colony formation in human HT-29 cells at 5 to 10 uM by crystal violet staining analysis. The format is functional, cell-based. The conditions noted are these: dose 5-10 µM. The gist of the method:
as §1

For assay [11], the target named is T1, Protein cereblon/Bromodomain-containing protein 4 (Homo sapiens). Nature of the assay: PROTAC activity at BRD4/Cereblon in human LS174T-dbet1 resistant cells assessed as MYC protein expression at 500 to 1000 nM for 24 hrs by Western blot analysis. It counts as cell-based. The settings on record: dose 500-1000 nM.
Assay [12] has as its target T2, von Hippel-Lindau disease tumor suppressor/Bromodomain-containing protein 4 (Homo sapiens) (UniProt O60885+P40337). Nature of the assay: PROTAC activity at BRD4/VHL E3 ligase in human LS174T cells assessed as BRD4 protein degradation at 250 nM for 2 hrs and measured 22 hrs after washout by Western blot analysis. The format is cell-based. The procedure, abridged:
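LS174t cells were exposed to PROTAC for 2 h. For washout, the PROTAC was removed by changing the culture medium and cells were harvested 22 h later. BRD4 was assessed by western blot (15 µg lysate, 10% SDS-PAGE, chemiluminescence), normalised against GAPDH/β-actin.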

The target of assay [13] is T2, von Hippel-Lindau disease tumor suppressor/Bromodomain-containing protein 4 (Homo sapiens). Nature of the assay: PROTAC activity at BRD4/VHL E3 ligase in human LS174T cells assessed as BRD4 protein degradation at 100 to 500 nM pretreated with proteasome inhibitor MG132 for 4 hrs by Western blot analysis. It counts as cell-based. The conditions noted are these: dose 100-500 nM. The procedure, abridged: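 LS174t cells were pre-incubated for 4 h with the proteasome inhibitor MG132 (10 mM DMSO stock) before PROTAC addition. BRD4 was then immunoblotted from RIPA lysates (15 µg, 10% SDS-PAGE, nitrocellulose, primary 1:1,000 overnight at 4 °C), with GAPDH/β-actin as loading control.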

Assay [14] shares this target. Nature of the assay: PROTAC activity at BRD4/VHL E3 ligase in human fibroblast cells assessed as effect on MYC protein expression at 100 to 250 nM for 24 hrs by Western blot analysis. It counts as cell-based. The conditions noted are these: dose 100-250 nM. The procedure, abridged: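 Normal human dermal fibroblasts in 10% FCS medium were treated with 100 or 250 nM PROTAC. BRD4 and MYC protein were assessed by western blot (15 µg RIPA lysate, 10% SDS-PAGE, primary 1:1,000 overnight at 4 °C), with GAPDH/β-actin as loading control.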

The target is the same in assay [15]. Nature of the assay: PROTAC activity at BRD4/VHL E3 ligase in human DLD-1 cells assessed as decrease in BRD4 protein degradation at 5 to 10 uM for 24 hrs by Western blot analysis. The format is cell-based. The conditions noted are these: dose 5-10 µM. The procedure, abridged:
as §2

For assay [16] the target is unchanged. The assay is described as follows: PROTAC activity at BRD4/VHL E3 ligase in human HCT116 p53+/+ cells assessed as decrease in MYC protein expression at 5 to 10 uM for 24 hrs by Western blot analysis. The format is cell-based. The conditions noted are these: HCT-116, dose 5-10 µM. The procedure, abridged:
as §2

The target is the same in assay [17]. The assay is described as follows: PROTAC activity at BRD4/VHL E3 ligase in human HCT116 p53-/- cells assessed as decrease in MYC protein expression at 5 to 10 uM for 24 hrs by Western blot analysis. It counts as cell-based. The conditions noted are these: HCT-116, dose 5-10 µM. The procedure, abridged: as §2

Calls of active or inactive are those of the source. No cut-off for these calls is given here.

T1 sequence (Q96SW2 whole entry, looked up, other chains not shown): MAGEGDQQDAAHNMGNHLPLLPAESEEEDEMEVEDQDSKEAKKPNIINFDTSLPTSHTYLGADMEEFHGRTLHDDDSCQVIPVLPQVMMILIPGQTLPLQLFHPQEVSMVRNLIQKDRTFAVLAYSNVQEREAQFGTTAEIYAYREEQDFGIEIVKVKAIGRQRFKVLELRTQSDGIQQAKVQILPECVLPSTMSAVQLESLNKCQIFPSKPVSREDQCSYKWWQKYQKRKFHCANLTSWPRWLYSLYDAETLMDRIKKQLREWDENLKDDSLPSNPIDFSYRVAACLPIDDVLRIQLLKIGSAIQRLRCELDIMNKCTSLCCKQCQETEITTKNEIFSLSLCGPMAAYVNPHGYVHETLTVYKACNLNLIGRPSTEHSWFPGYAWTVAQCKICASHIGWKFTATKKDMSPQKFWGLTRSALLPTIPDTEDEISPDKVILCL
T2 sequence (P40337 whole entry, looked up, other chains not shown): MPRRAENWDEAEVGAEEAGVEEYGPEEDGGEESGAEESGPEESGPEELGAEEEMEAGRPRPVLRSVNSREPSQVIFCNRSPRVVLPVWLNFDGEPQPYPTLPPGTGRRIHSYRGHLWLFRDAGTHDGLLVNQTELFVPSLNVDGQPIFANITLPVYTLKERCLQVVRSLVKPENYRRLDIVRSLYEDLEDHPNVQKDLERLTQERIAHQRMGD

Take `Cc1sc2c(c1C)C(c1ccc(Cl)cc1)=N[C@@H](CC(=O)NCCCCNC(=O)COc1cccc3c1C(=O)N(C1CCC(=O)NC1=O)C3=O)c1nnc(C)n1-2` (stereo partly specified): the outcome in assay [1] and in assay [11] was inactive. The outcome in assay [2], in assay [4], in assay [5], in assay [6] and in assay [7] was Active. Moreover, the inhibition entry with LS174T [3] is “Dose-Dependent Effect”. Further, the inhibition result in the assay with Caco-2, in the assay on COLO 320, in the assay with DLD-1, with HCT-116 [8], with HCT-116 [9] and with LS174T [10] was “Active” throughout. The inhibition result with SW480 and in the assay with HT-29 was “Active” in each case.

For `Cc1ncsc1-c1ccc(CNC(=O)[C@@H]2C[C@@H](O)CN2C(=O)[C@@H](NC(=O)COCCOCCOCCNC(=O)C[C@@H]2N=C(c3ccc(Cl)cc3)c3c(sc(C)c3C)-n3c(C)nnc32)C(C)(C)C)cc1`, the result in [12], in [13], in assay [14] and in assay [15] was inactive. Moreover, the inhibition entry in the assay on LS174T [3] was “Dose-Dependent Effect”. The result in assay [16] and in assay [17] was Active. The inhibition result with Caco-2, in the assay on COLO 320, in the assay on DLD-1, with HCT-116 [8], in the assay on HCT-116 [9] and in the assay with LS174T [10] was “Active” each time. Moreover, the inhibition result in the assay with SW480 and in the assay with HT-29 was “Active” throughout.

(Values after ChEMBL document CHEMBL5712087, “Targeting bromodomain-containing protein 4 (BRD4) inhibits MYC expression in colorectal cancer cells” (Neoplasia, 2019).)
